≈ marks a conversion by molar mass, not a printed value.
How the values were obtained:
Assay type in all cases: functional
[1] = system: Mycolicibacterium smegmatis; assay: Antitubercular activity against Mycobacterium smegmatis ATCC 19420 after 7 days by resazurin assay; details: ATCC 19420, 168 h
How it was run: (§1)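 Middlebrook 7H9 broth with 10% OADC, culture adjusted to McFarland 2. 50 µL culture added to 150 µL fresh medium. Stocks at 2 mg/mL in DMF, tested first at 1, 10 and 100 µg/mL, then at 0.3125-5 µg/mL. DMF controls. After 7 days at 37 °C, 0.01% resazurin added. Blue-to-pink change read for MIC.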

Staphylococcus aureus [2] = assay: Antibacterial activity against Staphylococcus aureus ATCC 25923 after 16 to 18 hrs by serial plate dilution method
Pseudomonas aeruginosa [3] = assay: Antibacterial activity against Pseudomonas aeruginosa ATCC 27853 after 16 to 18 hrs by […]
Talaromyces marneffei [4] = assay: Antifungal activity against Penicillium marneffei at MIC after 3 to 4 days
How it was run: (§2)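 Fungal suspension made by transferring a loopful of culture to 3 mL saline and seeding agar plates, 20 mL agar per dish, dried 1 h at 37 °C. Punched wells loaded with test compound in DMSO at its MIC. DMSO-only control. Triplicate plates held 3-4 days at 37 °C. Inhibition zone diameter measured.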

Klebsiella pneumoniae [5] = assay: Antibacterial activity against Klebsiella pneumoniae after 16 to 18 hrs by […]
Escherichia coli [6] = assay: Antibacterial activity against Escherichia coli ATCC 25922 after 16 to 18 hrs by […]
Escherichia coli [7] = assay: Antibacterial activity against Escherichia coli ATCC 25922 at MIC after 3 to 4 days
How it was run: (§3)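 Agar well diffusion on seeded agar plates, 20 mL agar per dish, dried 1 h at 37 °C. Wells punched and loaded with test compound in DMSO at its MIC. DMSO-only control. Plates run in triplicate and kept 3-4 days at 37 °C. Inhibition zone diameter measured.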

[8] = system: Mycobacterium tuberculosis; assay: Antitubercular activity against Mycobacterium tuberculosis H37Rv assessed as growth inhibition after 7 days by resazurin assay
How it was run: (§4)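 M. tuberculosis H37Rv ATCC 27294 grown in Middlebrook 7H9 broth with 10% OADC and adjusted to McFarland 2. Culture was diluted 1:4 into fresh medium. Compounds came from 2 mg/mL DMF stocks, screened first at 1, 10 and 100, then at 0.3125–5. DMF-only controls were included. After 7 days at 37 °C, 0.01% resazurin was added; a blue-to-pink change marked growth, and the MIC was read.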

[9] = system: Trichophyton mentagrophytes; assay: Antifungal activity against Trichophyton mentagrophytes after 3 to 4 days by serial plate dilution method
Klebsiella pneumoniae [10] = assay: Antibacterial activity against Klebsiella pneumoniae at MIC after 3 to 4 days; how it was run: as §3
Aspergillus flavus [11] = assay: Antifungal activity against Aspergillus flavus NCIM N0.524 after 3 to 4 days by serial plate dilution method
Candida albicans [12] = assay: Antifungal activity against Candida albicans after 3 to 4 days by serial plate dilution method
Candida albicans [13] = assay: Antifungal activity against Candida albicans at MIC after 3 to 4 days; how it was run: as §2
[14] = system: Mycobacterium tuberculosis; assay: Antitubercular activity against Mycobacterium tuberculosis H37Rv after 7 days by resazurin assay; details: 168 h; how it was run: as §4
Bacillus subtilis [15] = assay: Antibacterial activity against Bacillus subtilis after 16 to 18 hrs by […]
Aspergillus fumigatus [16] = assay: Antifungal activity against Aspergillus fumigatus NCIM N0.902 after 3 to 4 days by serial plate dilution method
Staphylococcus aureus [17] = assay: Antibacterial activity against Staphylococcus aureus ATCC 25923 at […] after 3 to 4 days; how it was run: as §3
Aspergillus fumigatus [18] = assay: Antifungal activity against Aspergillus fumigatus NCIM N0.902 at MIC after 3 to 4 days; how it was run: as §2
Talaromyces marneffei [19] = assay: Antifungal activity against Penicillium marneffei after 3 to 4 days by serial plate dilution method
[20] = system: Mycolicibacterium fortuitum; assay: Antitubercular activity against Mycobacterium fortuitum ATCC 19542 after 7 days by resazurin assay; details: ATCC 19542, 168 h; how it was run: as §1
Bacillus subtilis [21] = assay: Antibacterial activity against Bacillus subtilis at MIC after 3 to 4 days; how it was run: as §3
Aspergillus flavus [22] = assay: Antifungal activity against Aspergillus flavus NCIM N0.524 at MIC after 3 to 4 days; how it was run: as §2
[23] = system: Trichophyton mentagrophytes; assay: Antifungal activity against Trichophyton mentagrophytes at MIC after 3 to 4 days; how it was run: as §2
Pseudomonas aeruginosa [24] = assay: Antibacterial activity against Pseudomonas aeruginosa ATCC 27853 at MIC after 3 to 4 days; how it was run: as §3

| Structure (SMILES) | MIC [1] | diameter of the inhibition zone (DIZ) (Talaromyces marneffei [4]) | MIC (Klebsiella pneumoniae [5]) | diameter of the inhibition zone (DIZ) (Escherichia coli [7]) | growth inhibition (GI) [8] | MIC [9] | diameter of the inhibition zone (DIZ) (Klebsiella pneumoniae [10]) | MIC (Aspergillus flavus [11]) | MIC (Candida albicans [12]) | diameter of the inhibition zone (DIZ) (Candida albicans [13]) | MIC [14] | MIC (Bacillus subtilis [15]) | MIC (Aspergillus fumigatus [16]) | diameter of the inhibition zone (DIZ) (Staphylococcus aureus [17]) | diameter of the inhibition zone (DIZ) (Aspergillus fumigatus [18]) | MIC (Talaromyces marneffei [19]) | MIC [20] | diameter of the inhibition zone (DIZ) (Bacillus subtilis [21]) | diameter of the inhibition zone (DIZ) (Aspergillus flavus [22]) | diameter of the inhibition zone (DIZ) [23] | other results |
| --- | --- | --- | --- | --- | --- | --- | --- | --- | --- | --- | --- | --- | --- | --- | --- | --- | --- | --- | --- | --- | --- |
| Nc1nc(COC(=O)c2ccccc2[N+](=O)[O-])cs1 | 10 µg/mL (≈ 35.8 µM) | 11 mm | 6.25 µg/mL (≈ 22.4 µM) | 11 mm | 95% | 25 µg/mL (≈ 89.5 µM) | 16 mm | 25 µg/mL (≈ 89.5 µM) | 25 µg/mL (≈ 89.5 µM) | <10 mm | 0.625 µg/mL (≈ 2.24 µM) | 12.5 µg/mL (≈ 44.8 µM) | 25 µg/mL (≈ 89.5 µM) | 11 mm | <10 mm | 12.5 µg/mL (≈ 44.8 µM) | 10 µg/mL (≈ 35.8 µM) | 11 mm | <10 mm | <10 mm | MIC (Staphylococcus aureus [2]): 12.5 µg/mL (≈ 44.8 µM); MIC (Pseudomonas aeruginosa [3]): 25 µg/mL (≈ 89.5 µM); MIC (Escherichia coli [6]): 12.5 µg/mL (≈ 44.8 µM); diameter of the inhibition zone (DIZ) (Pseudomonas aeruginosa [24]): <10 mm |
| Nc1nc(COC(=O)c2ccccc2)cs1 | > 100 µg/mL | <10 mm | 6.25 µg/mL (≈ 26.7 µM) | <10 mm | 0% | 25 µg/mL (≈ 107 µM) | 16 mm | 25 µg/mL (≈ 107 µM) | 25 µg/mL (≈ 107 µM) | <10 mm | > 100 µg/mL | 6.25 µg/mL (≈ 26.7 µM) | 25 µg/mL (≈ 107 µM) | 16 mm | <10 mm | 25 µg/mL (≈ 107 µM) | > 100 µg/mL | 16 mm | <10 mm | <10 mm | MIC (Staphylococcus aureus [2]): 6.25 µg/mL (≈ 26.7 µM); MIC (Pseudomonas aeruginosa [3]): 25 µg/mL (≈ 107 µM); MIC (Escherichia coli [6]): 25 µg/mL (≈ 107 µM); diameter of the inhibition zone (DIZ) (Pseudomonas aeruginosa [24]): <10 mm |
| Nc1nc(COC(=O)Cc2ccccc2OC(F)(F)F)cs1 | > 100 µg/mL | 16 mm | 25 µg/mL (≈ 75.2 µM) | 11 mm | <90% | 6.25 µg/mL (≈ 18.8 µM) | <10 mm | 6.25 µg/mL (≈ 18.8 µM) | 6.25 µg/mL (≈ 18.8 µM) | 16 mm | 5 µg/mL (≈ 15 µM) | 12.5 µg/mL (≈ 37.6 µM) | 6.25 µg/mL (≈ 18.8 µM) | 11 mm | 16 mm | 6.25 µg/mL (≈ 18.8 µM) | > 100 µg/mL | 11 mm | 16 mm | 16 mm | MIC (Staphylococcus aureus [2]): 12.5 µg/mL (≈ 37.6 µM); MIC (Pseudomonas aeruginosa [3]): 25 µg/mL (≈ 75.2 µM); MIC (Escherichia coli [6]): 12.5 µg/mL (≈ 37.6 µM); diameter of the inhibition zone (DIZ) (Pseudomonas aeruginosa [24]): <10 mm |
| Nc1nc(COC(=O)c2ccc(Cl)cc2)cs1 | > 100 µg/mL | <10 mm | 6.25 µg/mL (≈ 23.3 µM) | 16 mm | 0% | 6.25 µg/mL (≈ 23.3 µM) | 16 mm | 25 µg/mL (≈ 93 µM) | 25 µg/mL (≈ 93 µM) | <10 mm | > 100 µg/mL | 6.25 µg/mL (≈ 23.3 µM) | 6.25 µg/mL (≈ 23.3 µM) | 16 mm | 16 mm | 25 µg/mL (≈ 93 µM) | > 100 µg/mL | 16 mm | <10 mm | 16 mm | MIC (Staphylococcus aureus [2]): 6.25 µg/mL (≈ 23.3 µM); MIC (Pseudomonas aeruginosa [3]): 6.25 µg/mL (≈ 23.3 µM); MIC (Escherichia coli [6]): 6.25 µg/mL (≈ 23.3 µM); diameter of the inhibition zone (DIZ) (Pseudomonas aeruginosa [24]): 16 mm |
| Nc1nc(COC(=O)c2cccs2)cs1 | 10 µg/mL (≈ 41.6 µM) | <10 mm | 25 µg/mL (≈ 104 µM) | 16 mm | <90% | 6.25 µg/mL (≈ 26 µM) | <10 mm | 25 µg/mL (≈ 104 µM) | 12.5 µg/mL (≈ 52 µM) | 11 mm | 10 µg/mL (≈ 41.6 µM) | 25 µg/mL (≈ 104 µM) | 6.25 µg/mL (≈ 26 µM) | 11 mm | 16 mm | 25 µg/mL (≈ 104 µM) | 10 µg/mL (≈ 41.6 µM) | <10 mm | <10 mm | 16 mm | MIC (Staphylococcus aureus [2]): 12.5 µg/mL (≈ 52 µM); MIC (Pseudomonas aeruginosa [3]): 6.25 µg/mL (≈ 26 µM); MIC (Escherichia coli [6]): 6.25 µg/mL (≈ 26 µM); diameter of the inhibition zone (DIZ) (Pseudomonas aeruginosa [24]): 16 mm |
| Cc1cc(C2CCCCC2)n(O)c(=O)c1.NCCO [CICLOPIROX OLAMINE] | – | 20 mm | – | – | – | 6.25 µg/mL | – | 6.25 µg/mL | 6.25 µg/mL | 20 mm | – | – | 6.25 µg/mL | – | 25 mm | 6.25 µg/mL | – | – | 25 mm | 27 mm | – |
| CO[C@H]1/C=C/O[C@@]2(C)Oc3c(C)c(O)c4c(O)c(c(/C=N/N5CCN(C)CC5)c(O)c4c3C2=O)NC(=O)/C(C)=C\C=C\[C@H](C)[C@H](O)[C@@H](C)[C@@H](O)[C@@H](C)[C@H](OC(C)=O)[C@@H]1C [RIFAMPIN] | 1.5 µg/mL (≈ 1.82 µM) | – | – | – | 95% | – | – | – | – | – | 0.5 µg/mL (≈ 0.608 µM) | – | – | – | – | – | 1.5 µg/mL (≈ 1.82 µM) | – | – | – | – |
| O=C(O)c1cn(C2CC2)c2cc(N3CCNCC3)c(F)cc2c1=O [CIPROFLOXACIN] | – | – | 6.25 µg/mL (≈ 18.9 µM) | 30 mm | – | – | 23 mm | – | – | – | – | 1.56 µg/mL (≈ 4.71 µM) | – | 22 mm | – | – | – | 21 mm | – | – | diameter of the inhibition zone (DIZ) (Pseudomonas aeruginosa [24]): 16 mm |
| NNC(=O)c1ccncc1 [ISONIAZID] | 50 µg/mL (≈ 365 µM) | – | – | – | 95% | – | – | – | – | – | 0.7 µg/mL (≈ 5.1 µM) | – | – | – | – | – | 12.5 µg/mL (≈ 91.1 µM) | – | – | – | – |

Reference: ChEMBL document CHEMBL1944562, “Design, synthesis of some new (2-aminothiazol-4-yl)methylester derivatives as possible antimicrobial and antitubercular agents” (2012)
